Measurements from ChEMBL document CHEMBL3045671, “Non-imidazole histamine H3 ligands: part V. synthesis and preliminary pharmacological investigation of 1-[2-thiazol-4-yl- and 1-[2-thiazol-5-yl-(2-aminoethyl)]-4-n-propylpiperazine derivatives” (Med Chem Res, 2013).

What was measured:
Histamine H3 receptor [1] = biological target: Histamine H3 receptor (Rattus norvegicus, UniProt Q9QYN8); assay: Binding affinity to Rattus norvegicus (rat) H3 receptor
Histamine H3 receptor [2] = biological target: Histamine H3 receptor (Cavia porcellus, UniProt Q9JI35); assay: Antagonist activity at H3 receptor in Cavia porcellus (guinea pig) jejunum assessed as inhibition of electrically evoked muscle contraction; conditions: read-out: pA2 (converted)
Chain of Histamine H3 receptor (Cavia porcellus, UniProt Q9JI35) (Q9JI35 whole entry): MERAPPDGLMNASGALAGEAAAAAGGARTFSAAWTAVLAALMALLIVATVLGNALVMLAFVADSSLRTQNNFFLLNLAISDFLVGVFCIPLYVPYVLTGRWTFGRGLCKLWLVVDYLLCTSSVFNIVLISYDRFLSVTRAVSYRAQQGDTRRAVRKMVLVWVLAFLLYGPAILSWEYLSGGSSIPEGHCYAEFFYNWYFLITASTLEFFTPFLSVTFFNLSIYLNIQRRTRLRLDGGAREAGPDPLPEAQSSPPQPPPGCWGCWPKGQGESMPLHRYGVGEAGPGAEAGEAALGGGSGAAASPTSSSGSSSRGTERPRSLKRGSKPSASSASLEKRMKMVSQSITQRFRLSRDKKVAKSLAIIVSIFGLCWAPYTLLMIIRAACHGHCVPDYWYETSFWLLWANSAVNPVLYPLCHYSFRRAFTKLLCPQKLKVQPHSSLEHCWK
In short: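 Segments under 1.0 g tension, isotonic recording; 1 h equilibration with washes every 10 min. Field-stimulated maximally (15–20 V) at 0.1 Hz, 0.5 ms rectangular pulses. After 30 min stimulation, cumulative (R)-α-methylhistamine curves (half-log steps) run with pyrilamine 1 × 10⁻⁵ mol/L in bath. The curve was repeated 20 min after the test compound was added, with pyrilamine given beforehand.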

Chain of Histamine H3 receptor (Rattus norvegicus, UniProt Q9QYN8) (Q9QYN8 whole entry): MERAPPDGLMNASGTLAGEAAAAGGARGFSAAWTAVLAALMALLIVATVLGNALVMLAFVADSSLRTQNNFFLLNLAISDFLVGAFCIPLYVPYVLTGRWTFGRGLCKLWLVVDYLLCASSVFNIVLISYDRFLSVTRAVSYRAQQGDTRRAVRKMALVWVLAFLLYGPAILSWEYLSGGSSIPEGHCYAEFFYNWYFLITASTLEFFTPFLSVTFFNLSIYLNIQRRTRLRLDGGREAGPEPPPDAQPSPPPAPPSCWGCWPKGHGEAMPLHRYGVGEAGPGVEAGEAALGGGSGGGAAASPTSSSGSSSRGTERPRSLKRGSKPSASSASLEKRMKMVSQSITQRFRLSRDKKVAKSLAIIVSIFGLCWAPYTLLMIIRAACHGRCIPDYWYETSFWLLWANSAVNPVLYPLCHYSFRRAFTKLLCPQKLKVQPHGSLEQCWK

| SMILES | Ki (Histamine H3 receptor [1]) | Kb (Histamine H3 receptor [2]) |
| --- | --- | --- |
| O=C(c1ccc(OCCCN2CCCCC2)cc1)C1CC1 | 4 nM | – |
| CCCN1CCN(c2ncc(CCN(C)C(=O)c3ccc([N+](=O)[O-])cc3)s2)CC1 | – | 17.4 nM |
| CCCN1CCN(c2ncc(CCN(C)C(=O)c3ccc(Cl)cc3)s2)CC1 | – | 18.6 nM |
| CCCN1CCN(c2ncc(CCN(C)C(=O)c3ccc(C)cc3)s2)CC1 | – | 24.5 nM |
| CCCN1CCN(c2ncc(CCN(C)C(=O)c3ccccc3)s2)CC1 | – | 35.5 nM |
| CCCN1CCN(c2ncc(CCN(C)CCc3ccccc3)s2)CC1 | – | 24.5 nM |
| CCCN1CCN(c2nc(CCN(C)C(=O)c3ccc([N+](=O)[O-])cc3)cs2)CC1 | – | 933 nM |
| CCCN1CCN(c2nc(CCN(C)C(=O)c3ccc(Cl)cc3)cs2)CC1 | – | 589 nM |
| CCCN1CCN(c2nc(CCN(C)C(=O)c3ccc(C)cc3)cs2)CC1 | – | 1580 nM |
| CCCN1CCN(c2nc(CCN(C)C(=O)c3ccccc3)cs2)CC1 | – | 2240 nM |
| CCCN1CCN(c2nc(CCN(C)CCCCCc3ccccc3)cs2)CC1 | – | 204 nM |
| CCCN1CCN(c2nc(CCN(C)CCCCc3ccccc3)cs2)CC1 | – | 191 nM |
| CCCN1CCN(c2nc(CCN(C)CCCc3ccccc3)cs2)CC1 | – | 245 nM |
| CCCN1CCN(c2nc(CCN(C)Cc3ccccc3)cs2)CC1 | – | 75.9 nM |
| CCCN1CCN(c2nc(CCN(C)CCc3ccccc3)cs2)CC1 | – | 155 nM |
| CCCN(C)CCc1csc(N2CCN(CCC)CC2)n1 | – | 120 nM |
| CCCN1CCN(c2nc(CCN(C)C)cs2)CC1 | – | 174 nM |
